From ChEMBL document CHEMBL1138744, “In vitro cytotoxic activities of 2-alkyl-4,6-diheteroalkyl-1,3,5-triazines: new molecules in anticancer research” (J Med Chem, 2004) come the findings set out here.

In general, IC50 refers to the midpoint of a concentration-inhibition curve. A low value points to greater potency in that assay. By GI50 is commonly meant the concentration that inhibits growth by half. Higher therefore signals less potent growth inhibition.

Holding throughout (assay type): functional, cell-based
One experiment has as its system CAKI-1. As to the kind of experiment: Cytotoxic activity of compound towards human cancer cell line CAKI-1 (renal cancer). The gist of the method: (§1)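 Compounds first passed a one-dose primary assay on three cell lines, then were tested on a 60-line human tumour panel. Dose–response curves gave growth-inhibition values (IG50, μM). For each compound, only the most sensitive of the 60 lines was reported.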

The test system of experiment [1] is C6. Kind of experiment: Cytotoxic activity of compound towards […] cell line after 72 hr of administration. To be noted: Rattus norvegicus, C6, 72 h.
Experiment [2] relates to HL-60. As to the kind of experiment: Cytotoxic activity of compound towards human HL60 cell line after 48 hr of administration. To be noted: HL-60, 48 h.
Experiment [3] relates to L1210. As to the kind of experiment: Cytotoxic activity of compound towards human leukemia L1210 cell line after 48 hr of administration. To be noted: Mus musculus, L1210, 48 h.
Experiment [4] has as its system L1210. As to the kind of experiment: Cytotoxic activity of compound towards human L1210 cell line after 72 hr of administration. To be noted: Mus musculus, L1210, 72 h.
Experiment [5] relates to C6. As to the kind of experiment: Cytotoxic activity of compound towards […] cell line after 48 hr of administration. To be noted: Rattus norvegicus, C6, 48 h.
Experiment [6] concerns HL-60. As to the kind of experiment: Cytotoxic activity of compound towards human HL60 cell line after 72 hr of administration. To be noted: HL-60, 72 h.
Experiment [7] concerns C6. Kind of experiment: Cytotoxic activity of compound towards […] cell line after 72 hr of administration; NE= No effect.
The subject of experiment [8] is L1210. As to the kind of experiment: Cytotoxic activity of compound towards […] cell line after 48 hr of administration; NE= No effect.
Experiment [9] has as its system HL-60. Kind of experiment: Cytotoxic activity of compound towards human HL60 cell line after 48 hr of administration; NE= No effect.
Experiment [10] deals with L1210. Kind of experiment: Cytotoxic activity of compound towards human L1210 cell line after 72 hr of administration; NE= No effect.
The subject of experiment [11] is HL-60. As to the kind of experiment: Cytotoxic activity of compound towards human HL60 cell line after 72 hr of administration; NE= No effect.
In the next experiment the test system is LOX IMVI. Kind of experiment: Cytotoxic activity of compound towards human cancer cell line LOX IMVI (melanoma). The method, boiled down:
as §1

In a further experiment the test system is SR. As to the kind of experiment: Cytotoxic activity of compound towards human cancer cell line SR (leukemia). The method, boiled down:
as §1

Another experiment concerns OVCAR-4. Kind of experiment: Cytotoxic activity of compound towards human cancer cell line OVCAR-4 (ovarian cancer). The gist of the method:
as §1

Another experiment has as its system HOP-62. Kind of experiment: Cytotoxic activity of compound towards human cancer cell line HOP-62 (lung cancer). The method, boiled down: as §1
A further experiment concerns HCT-116. Kind of experiment: Cytotoxic activity of compound towards human cancer cell line HCT116 (colon cancer). The gist of the method: as §1
Experiment [12] in a line: Cytotoxic activity of compound towards human L1210 cell line after 72 hr of administration; a is No cytotoxic effect.

The molecule `COc1nc(OC)nc(-c2cccc(F)c2)n1` displayed an IC50 in the experiment with CAKI-1 of under 0.01 µM.

As for `CC(C)c1nc(N2CCOCC2)nc(N2CCOCC2)n1`, the IC50 with C6 [1] is 490 µM; with HL-60 [2], 87.1 µM; in the experiment on L1210 [3], 93.3 µM; with L1210 [4] it was 67.6 µM; in the experiment with C6 [5], 141 µM; in the experiment with HL-60 [6], 200 µM.

On to `CC(C)(C)C#Cc1nc(N(CCO)CCO)nc(N(CCO)CCO)n1`, for which the IC50 entry in the experiment on C6 [7] is “Not Active”; with L1210 [8] it was “Not Active”; with HL-60 [9] it was “Not Active”; in the experiment on L1210 [10] it was “Not Active”; in the experiment with HL-60 [11] it was “Not Active”; with C6 [5], 3390 µM.

`COc1nc(C#CCCCC#N)nc(OC)n1`: growth in the experiment with LOX IMVI was halved (GI50) at 2.09 µM.

Consider `COc1ccc(Oc2nc(Oc3ccc(OC)cc3)nc(Oc3ccc(OC)cc3)n2)cc1`, for which the IC50 with HL-60 [2] amounted to 70.8 µM; in the experiment on HL-60 [6], 52.5 µM.

Consider `COc1nc(C#CC(C)(C)C)nc(OC)n1`, for which the IC50 in the experiment with C6 [1] was found to be 16.6 µM; with SR, 5.25 µM; in the experiment on HL-60 [2] it was 7.08 µM; with L1210 [3] it was 12 µM; with L1210 [4], 9.12 µM; in the experiment with C6 [5] it was 16.6 µM. Besides, the IC50 in the experiment on HL-60 [6] was determined as 7.08 µM.

As for `COc1nc(C#CC2(O)CCCCC2)nc(OC)n1`, the IC50 with OVCAR-4 worked out at 1.86 µM.

On to `COc1nc(C#CC(C)(C)O)nc(OC)n1`, for which the IC50 with C6 [1] was found to be 15.1 µM; with HL-60 [2], 15.8 µM; in the experiment on L1210 [3], 14.1 µM; in the experiment with L1210 [4], 12.9 µM; in the experiment with C6 [5], 16.2 µM; in the experiment on HL-60 [6], 15.1 µM.

`C1CN(c2nc(N3CCOCC3)nc(N3CCOCC3)n2)CCO1`: the IC50 amounted to 288 µM in the experiment on C6 [1]; 129 µM in the experiment on HL-60 [2]; 151 µM in the experiment with L1210 [3]; 110 µM with L1210 [4]; 151 µM with C6 [5]; 100 µM in the experiment with HL-60 [6].

For `CCC(O)C#Cc1nc(OC)nc(OC)n1` (stereo not given), the IC50 in the experiment on HOP-62 amounted to 4.9 µM.

For the molecule `COc1nc(OC)nc(OC)n1`, the IC50 is 302 µM with HL-60 [2] and 339 µM with HL-60 [6].

Regarding `CC[C@H](C)Cc1nc(N2CCOCC2)nc(N2CCOCC2)n1`, the IC50 in the experiment on C6 [1] was determined as 240 µM; with HL-60 [2] it was 219 µM; in the experiment on L1210 [3] it was 141 µM; in the experiment on L1210 [4], 57.5 µM; with C6 [5] it was 575 µM; in the experiment with HL-60 [6], 141 µM.

On to `COc1nc(C#CC2CCCCC2)nc(OC)n1`, for which the IC50 in the experiment on HCT-116 was found to be 0.4 µM.

Turning to `COc1ccc(Oc2nc(C#CC(C)(C)O)nc(Oc3ccc(OC)cc3)n2)cc1`, the IC50 in the experiment with C6 [1] is over 10000 µM; in the experiment on SR, 0.63 µM; in the experiment with HL-60 [2], 17 µM; in the experiment with L1210 [3], 11 µM; in the experiment on L1210 [4] it was 14.1 µM; with C6 [5], over 10000 µM. In addition, the IC50 with HL-60 [6] came out at 36.3 µM.

For `CC(C)(C)C#Cc1nc(N2CCOCC2)nc(N2CCOCC2)n1`, the IC50 entry with C6 [7] was “Not Active”; in the experiment with HL-60 [2], 182 µM; in the experiment on L1210 [3], 182 µM; in the experiment with L1210 [4] it was 120 µM; with C6 [5] it was 6610 µM; with HL-60 [6], 389 µM.

With `COc1ccc(Nc2nc(C#CC(C)(C)C)nc(Nc3ccc(OC)cc3)n2)cc1`, the IC50 is over 10000 µM with C6 [1]; “No effect” in experiment [12]; “Not Active” in the experiment on L1210 [8]; 589 µM in the experiment on HL-60 [2]; over 10000 µM in the experiment with C6 [5]; 575 µM in the experiment with HL-60 [6].
